Measurements as given in publication PMC10099425 (ACS Omega, 2023).

How the values were obtained:
[1] = Diffusion and permeability studies; assay type: in vitro ADME; conditions: after 480 min, PBS pH 6.8, 37 °C, NAR 50 mg/mL in donor
[2] = Pharmacokinetic study after oral administration; assay type: in vivo, Wistar rats; conditions: male, Wistar, rat, plasma, 50 mg/kg
Procedure, shortened: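 Male Wistar rats (220–250 g, 10–12 weeks) were fasted overnight with water ad libitum (n = 6/group). They were dosed orally with the compound as a 0.5% w/v Na-CMC suspension or DES formulation. Retro-orbital blood was drawn at 0, 0.5, 2, 4, 6, 8, 12 and 24 h. Plasma was precipitated with acetonitrile (1:3) and assayed by isocratic C18 HPLC-DAD at 283 nm. Parameters came from PK software; mean ± SD.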

[3] = cited from earlier work

amount of NAR diffused [1]: 30.78 ± 3.4 % w/v | AUC(0-t) [2]: 226 ± 4.2 ng·h/mL | Cmax [2]: 31.2 ± 2.3 ng/mL | MRT [2]: 6.46 ± 1.7 h | Tmax [2]: 4.1 ± 0.6 h | half-life [2]: 3.43 ± 1.1 h
Structure (SMILES): C[C@@H]1O[C@@H](O[C@H]2[C@H](Oc3cc(O)c4c(c3)O[C@H](c3ccc(O)cc3)CC4=O)O[C@H](CO)[C@@H](O)[C@@H]2O)[C@H](O)[C@H](O)[C@H]1O [NAR (pure), 4′,5,7-trihydroxyflavanone 7-rhamnoglucoside]
elimination half-life [3]: 3.64 ± 3.0 h
